Assay [1] deals with SUP-T1. The assay can be described thus: Cytotoxicity against human SupT1 cells after 24 hrs by CellTiter-Blue assay. In kind it is functional, cell-based. The essentials: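 SupT1 cells cultured in RPMI with 10% FBS and penicillin-streptomycin, then incubated 24 h with serially diluted compound from 50 mM DMSO stocks. CellTiter-Blue resazurin reduction was read at 560/590 nm and normalized to the no-drug control as percent viability. IC50s came from the fitted dose-response curve of each experiment and were averaged over three experiments ± SD.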

In assay [2] the test system is MCF7. Put plainly: Cytotoxicity against human MCF7 cells after 24 hrs by CellTiter-Blue assay. The assay is classed as functional, cell-based. Particulars: MCF7, 24 h. The essentials:
(§1)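 MCF-7 or MDA-MB231 cells kept in DMEM with 10% FBS and penicillin-streptomycin. The cells were exposed for 24 h to serial dilutions of compound, diluted in medium at 37 °C from 50 mM DMSO stocks. Viability was read by resazurin-to-resorufin fluorescence at 560/590 nm ex/em and normalized to the no-drug control. Dose-response fits gave IC50s, averaged over three experiments ± SD.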

Assay [3] deals with MDA-MB-231. Put plainly: Cytotoxicity against human MDA-MB-231 cells after 24 hrs by CellTiter-Blue assay. In kind it is functional, cell-based. As to conditions: MDA-MB-231, 24 h. The essentials:
as §1

Assay [4] has as its system SK-BR-3. The assay can be described thus: Cytotoxicity against human SKBR3 cells after 24 hrs by CellTiter-Blue assay. In kind it is functional, cell-based. Particulars: SK-BR-3, 24 h. The essentials: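 SKBR3 breast cancer cells grown in DMEM with 10% FBS and penicillin-streptomycin. The cells were treated for 24 h with serial compound dilutions made in 37 °C medium from 50 mM DMSO stocks. Resorufin fluorescence (560/590 nm ex/em) was expressed as percent of the untreated control. Curve fitting gave IC50s, with the mean of three repeats ± SD.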
In general terms: The colour change of resazurin is a common sign of viable cells or microbes.

Assay [5] deals with SUP-T1. The assay can be described thus: Induction of early apoptosis in human SupT1 cells at 25 uM after 24 hrs using annexin V-FITC staining by FACS. In kind it is functional. The essentials:
(§2)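 SupT1 cells treated for 24 h at different compound concentrations, then harvested and washed in PBS. Phosphatidylserine exposure was detected by Annexin V-FITC staining and flow cytometry. Brightly stained cells were counted as apoptotic.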
In general terms: A flow cytometer gives signals particle by particle.

Assay [6] relates to SUP-T1. Put plainly: Induction of apoptosis in human SupT1 cells at 25 uM after 24 hrs using DiOC6 staining by FACS. In kind it is functional. The essentials:
(§3)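 SupT1 cells exposed to varying compound concentrations for 24 h, then collected and PBS-washed. Mitochondrial depolarization was detected by 10 μM DiOC6 staining and flow cytometry. Cells with reduced DiOC6 staining were gated as apoptotic.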

The test system of assay [7] is SUP-T1. The assay can be described thus: Induction of early apoptosis in human SupT1 cells after 24 hrs using annexin V-FITC staining by FACS. The assay is classed as functional, cell-based. The essentials: as §2
Assay [8] concerns SUP-T1. The assay can be described thus: Induction of apoptosis in human SupT1 cells after 24 hrs using DiOC6 staining by FACS. The assay is classed as functional, cell-based. The essentials: as §3
Assay [9] relates to NHDF. Put plainly: Cytotoxicity against NHDF after 24 hrs by CellTiter-Blue assay. Particulars: Homo sapiens. In kind it is cell-based. The essentials:
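Normal human dermal fibroblasts grown in fibroblast medium and treated for 24 h with serial compound dilutions. Viability was measured by resorufin fluorescence (560/590 nm ex/em) as percent of the no-drug control. IC50 was taken from the dose-response fit as a single determination.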

Assay [10] deals with SUP-T1. The assay can be described thus: Induction of early apoptosis in human SupT1 cells at 50 uM after 24 hrs using annexin V-FITC staining by FACS. The assay is classed as functional. The essentials:
as §2

Assay [11] concerns SUP-T1. The assay can be described thus: Induction of apoptosis in human SupT1 cells at 50 uM after 24 hrs using DiOC6 staining by FACS. In kind it is functional. The essentials:
as §3

What is called IC50 is the concentration needed to halve the response being measured. A high value points to a need for much substance. Consider `CCCCCCCCCCCCC/C=C/[C@@H](O)[C@H](CO)NC(=O)CCCCC`, for which half-maximal inhibition in assay [1] (Homo sapiens, SUP-T1, 24 h) (IC50) required 48 µM.

`CCCCCC(=O)N[C@@H](CO)[C@H](O)/C=C/CC(CC(C)C)CC(C)C` had an IC50 in assay [1] (Homo sapiens, SUP-T1, 24 h) of 52.9 µM.

Take `CCCCCCCCCCC(=O)N[C@@H](CO)[C@H](O)/C=C/CC(CC(C)C)CC(C)C`: the IC50 in [1] (Homo sapiens, SUP-T1, 24 h) turned out to be 15.5 µM; in [2] it was 16.3 µM; in assay [3] it was 22.4 µM; in assay [4], 10.2 µM; in assay [9], 45.4 µM. Moreover, the Activity in assay [5] was 66.16%; in assay [6], 75.15%; in [7], “Dose-dependent effect”; in assay [8] it was “Dose-dependent effect”.

For `CCCCCCCCCCCCC/C=C/[C@@H](O)[C@H](CO)NC(C)=O` (stereo in doubt; 1), the IC50 in [1] (sup-t1) was 41.4 µM; in assay [2], 45.4 µM; in [3], 35.4 µM; in assay [4], 49.2 µM; in [9], 66.5 µM. For the same compound, the Activity in assay [10] was 42.33%; in assay [11], 56.14%; in assay [7], “Dose-dependent effect”; in assay [8] it was “Dose-dependent effect”.

In turn, `CCCCCCCCCC/C=C/[C@@H](O)[C@H](CO)NC(=O)CC(CC(C)C)CC(C)C` showed an IC50 in [1] (Homo sapiens, SUP-T1, 24 h) of 29.1 µM. This lies in the double-digit micromolar range.

In turn, `CCCCCCCCCCCC[C@@H](O)[C@H](CO)NC(=O)CC(CC(C)C)CC(C)C` registered a 50% inhibitory concentration (IC50) in assay [1] (Homo sapiens, SUP-T1, 24 h) of 76.3 µM.

For the origin of these results see ChEMBL document CHEMBL1152729, “Ceramides: branched alkyl chains in the sphingolipid siblings of diacylglycerol improve biological potency” (Bioorg Med Chem, 2009).
